# This is a sample that favours compounds with a hit; in the whole collection about 2.1% have one here.
# RanGTP-Imp inh: disruptors of Ran-importin-beta complex formation – biochemical, FRET, CFP-Ran, YFP-importin-beta, homogeneous, primary screen; cell-free CFP-Ran/YFP-importin-beta FRET ratio; inhibition, % (no concentration beside the values); 300,000 tested, 1.1% active; AID 2216;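 active = more than half of the replicate wells show a fall in the fluorescence ratio signal beyond about 16%, limit read from the data, passing the limit was not always enough; inconclusive = exactly half of the replicate wells pass the set limit; inactive = fewer than half of replicates pass the limit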;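 also: 0% = DMSO wells and 100% = Ran loaded with GDP instead of GTP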
# Runt-SMMHC FRET: inhibitors of human RUNX1 Runt domain binding to CBFb-SMMHC. Q01196+Q13951. Cerulean-Runt/Venus-CBFb-SMMHC FRET ratio 530/480, 1 h. inhibition, % at 20 µM. 220,000 tested, 0.74% active;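 active = mean inhibition across duplicate retests at 20 µM reaching about 50%, limit read from the data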;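 also: 0% = DMSO wells and 100% = wells with excess untagged CBFb-SMMHC; inhibitors lower the FRET ratio by blocking Runt binding to CBFb-SMMHC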
# MEX-5 binding: C. elegans MEX-5 TCR-2 RNA binding activity; Q9XUB2; MEX-5/FITC-TCR2 RNA binding, fluorescence polarization; stronger effect = lower value; activity score (negative = inhibition of binding), % at 10 µM; 300,000 tested, 0.38% active; AID 1832;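 active = inhibition past about -25% in most replicates, and total fluorescence under double the plate's negative control median, limit read from the data; inconclusive = replicates evenly split on the limit, or fluorescence at least double controls; inactive = too little inhibition in most replicates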;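 also: 0% = DMSO and -100% = 5 µM competing unlabeled TCR2 RNA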
# Runt-CBFb FRET: Runt domain-CBFb interaction inhibition; Q01196+Q13951; Cerulean-Runt/Venus-CBFb FRET ratio 530/480, 1 h; 220,000 tested, 0.46% active; inhibition, % at 20 µM; AID 1496;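 active = inhibition over about 50% at 20 µM in the single-dose screen, limit read from the data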;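 also: 0% = DMSO wells and 100% = excess unlabeled CBFb competitor control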
#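 Schedule: protein complex preformed 1 h, compound exposure 1 h, room temperature, dark; test system: Cerulean-labeled Runt domain protein; amount: 100 nM per protein; buffer or medium: Tris 50 mM pH 7.5, KCl, K2SO4, 0.01% BSA; read-out: loss of energy transfer signal; detection: FRET fluorescence; controls: 5 µM unlabeled CBFb as full-inhibition high control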
# proKLK7 act: activates the human kallikrein-7 zymogen. purified proKLK7, EDANS-DABCYL substrate fluorescence; 100% is mature enzyme control, 0% vehicle. activation, % at 7 µM. 370,000 tested, 0.9% active;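 active = activation above the mean of all tested compounds plus 3 SD, computed per campaign excluding outliers beyond control limits, cut at about 13% in these data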
# Target sequence (P49862 whole entry, looked up): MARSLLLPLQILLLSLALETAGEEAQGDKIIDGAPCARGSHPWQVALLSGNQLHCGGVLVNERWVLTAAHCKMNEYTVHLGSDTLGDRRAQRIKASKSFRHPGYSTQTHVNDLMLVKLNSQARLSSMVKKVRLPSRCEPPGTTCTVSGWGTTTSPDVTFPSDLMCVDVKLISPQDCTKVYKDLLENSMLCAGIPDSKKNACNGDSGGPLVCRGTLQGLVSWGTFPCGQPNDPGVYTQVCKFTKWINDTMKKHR
# proKLK7 act conf: proKLK7 activation, confirmation; 3,200 tested, 68% active; purified proKLK7, EDANS-DABCYL substrate fluorescence; scaled: vehicle 0, mature enzyme 100; shares compounds with proKLK7 act; activation, % at 7 µM;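 active = activation, as change over the incubation, above the mean of all tested compounds plus 3 SD, cut at about 13% in these data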
# EDANS-DABCYL int: optically interferes with EDANS-DABCYL signal, flagging KLK7 hits; shares compounds with proKLK7 act; activation, % at 7 µM; 3,200 tested, 80% active; EDANS-DABCYL substrate fluorescence interference, no enzyme, 4 h; solvent 0%, active enzyme control 100%;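 active = activation above the all-compound mean plus 3 SD, ignoring values outside control-based bounds, cut at about 4.8% in these data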;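 also: value is the 4 h activation minus the activation read at time zero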
# K7 EDANS ctr: counter-screen for kallikrein-7 activators: EDANS-DABCYL interference, dose response | EC50, µM | 250 tested, 20% active | shares compounds with proKLK7 act | AID 720493 | EDANS-DABCYL peptide fluorescence interference, no enzyme;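 active = compounds that raise the fluorescence signal in this interference counterscreen, with EC50 at or below 10 µM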;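 also: intact quenched peptide substrate alone read at 355 nm excitation and 520 nm emission; signal is fluorescence gain from T0 to T4 after four hours at room temperature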
# Numbers without * were called inactive; i = inactive; u = inconclusive; x = no result given.
SMILES,RanGTP-Imp inh,Runt-SMMHC FRET,MEX-5 binding,Runt-CBFb FRET,proKLK7 act,proKLK7 act conf,EDANS-DABCYL int,others
c1csc(-c2noc(CN3CCOCC3)n2)c1,4,3,0,3,0,x,x,
CC1=C(C#N)C(=O)N(C)C(C)(C)C1,-4,2,-5,1,0,x,x,
Cc1cc2n(n1)C(c1ccco1)Nc1ccccc1-2 (centres undefined),2,2,0,1,0,x,x,
O=C(Nc1nc(-c2ccccc2)cs1)c1ccc(S(=O)(=O)N2CCc3ccccc32)cc1,-4,2,0,-1,14*,0,-2,
CCCS(=O)(=O)NC(=O)C1(C)CCN(C(=O)c2c(C)noc2C)C1 (centres undefined),x,x,x,x,0,x,x,
CCOC(=O)CNC(=O)CSc1nc2ccccc2c(=O)n1-c1ccc(Cl)cc1,x,x,x,x,1,x,x,
CCn1c(/C=C/c2cccc([N+](=O)[O-])c2)nc2ccccc2c1=O,0,-4,1,-2,-1,x,x,
O=C(CN(C(=O)c1ccccc1)C(=O)c1ccccc1)OCc1ccccc1,x,x,x,x,0,x,x,
O=C(COc1ccc(S(=O)(=O)N2CCOCC2)cc1)NCCc1ccccc1,-2,x,-3,x,-1,x,x,
Cc1cc(=O)oc2cc(OC(=O)CCCCCN3C(=O)c4ccccc4C3=O)ccc12,4,10,-1,8,63*,405*,336*,
O=C(O)C(O)Cc1c[nH]c2ccccc12 (centres undefined),x,2,x,0,0,x,x,
CNC(=S)NNC(=O)c1cccn(Cc2cccc(C(F)(F)F)c2)c1=O,5,x,-2,x,28*,89*,84*,
Nc1cccc(-c2cccc3nncn23)c1,x,x,x,x,29*,0,0,
CC(C)CN1C=C2C(=O)C(C)(OC(=O)C3CCCC3)C(=O)C=C2C=C1c1ccsc1 (centres undefined),-4,7,-2,-1,1,x,x,
NCCNC(=O)c1c(NC(=O)c2ccccc2)sc2c1CCCC2,5,x,1,x,19*,-3,-4,
Cc1cc(=O)oc2cc(O)ccc12,3,x,-1,x,99*,63*,64*,
Cc1cccc(C(=O)Nc2ccccc2C(=O)OCC(=O)Nc2ccc(C#N)cc2)c1,-2,-8,0,-6,17*,0,-1,
COc1ccc(-c2cnc3cccnn23)cn1,x,x,x,x,39*,27*,38*,
O=C(Nc1ccc2c(c1)C(=O)NC2=O)c1ccc(S(=O)(=O)N2CCCC2)cc1,7,-3,-2,-2,86*,90*,40*,K7 EDANS ctr=8.5*
COc1ccc(N=c2oc3cc(O)ccc3cc2C(=O)NCC2CCCO2)c(OC)c1 (centres undefined),176*,41,2,11,20*,13*,17*,
O=C(CNc1cccc([N+](=O)[O-])c1)NC(=O)NC1CCCCC1,x,x,x,x,0,x,x,
COc1cc2ccccc2cc1C(=O)OCC(=O)N1CCOCC1,-1,-4,0,-3,15*,22*,19*,K7 EDANS ctr=>69
Cc1noc(C)c1NC(=O)N(C)C[C@@H]1Oc2ccc(NC(=O)Cc3cn(C)c4ccccc34)cc2CC(=O)N([C@H](C)CO)C[C@@H]1C,x,x,x,x,1,x,x,
CCC1S/C(=N/S(=O)(=O)c2ccc(N)cc2)NC1=O (centres undefined),x,x,x,x,1,x,x,
Cc1ccc(S(=O)(=O)c2c(N)n(NC(=O)C3CC3)c3nc4ccccc4nc23)cc1,9,76*,-2,29,37*,11,4.1*,
SMILES,RanGTP-Imp inh,Runt-SMMHC FRET,MEX-5 binding,Runt-CBFb FRET,proKLK7 act,proKLK7 act conf,EDANS-DABCYL int,others
CCc1cc2c(=O)c(-c3nc4ccccc4n3C)c(C)oc2cc1OC(C)=O,3,x,1,x,38*,69*,66*,
CC(C)N(C(=O)[C@H]1C[C@H](CC(=O)NCCN2CCOCC2)C(=O)N2CCc3c([nH]c4cc(-c5ccco5)ccc34)[C@]12C)C(C)C,x,x,x,x,124*,120*,127*,
Nc1nc2ccc(Cl)cc2cc1C(=O)NCCCN1CCOCC1,x,x,x,x,19*,15*,12*,K7 EDANS ctr=i
CC(C)C(=O)Nc1sc2c(c1-c1nc3ccccc3[nH]1)CCCC2,1,10,-3,10,496*,-8,4.7*,
CCCCCCCCN1CCS(=O)(=O)N(Cc2ccc(C)cc2)C(C(=O)OC)C1 (centres undefined),x,x,x,x,0,x,x,
C#CCn1c(=NC(=O)c2sc3ccccc3c2Cl)sc2cc(S(N)(=O)=O)ccc21,3,-31,5,-18,30*,-1,2,
CSc1ccc(/C=C/C(=O)OCC(=O)NC2CC2)cc1,x,x,x,x,21*,23*,25*,
CCCc1cc(-n2ccnc2C)n2c(nc3ccccc32)c1C#N,6,x,6,x,3,x,x,
COC(=O)C1=C(C)N(CC(C)C)C(=O)/C1=C\c1cccs1,2,-5,-2,-1,0,x,x,
CCOC(=O)c1c(NC(=O)CSc2ncccn2)sc2c1CC(C)(C)NC2(C)C,0,x,0,x,0,x,x,
Cc1nn(-c2ccc(Cl)cc2)c(=O)c2ccccc12,-2,5,-2,2,-1,x,x,
COc1cc(NS(=O)(=O)c2cc(NC(C)=O)ccc2OC)c(OC)cc1NC(=O)c1ccccc1,x,x,x,x,0,x,x,
CCC(=O)c1cc2c(C)cc(=O)oc2c(C)c1OC(C)=O,7,42,-2,25,453*,804*,772*,
c1ccc(C2Nc3ccccc3-c3nc4ccccc4n32)cc1 (centres undefined),-5,14,0,2,66*,3,5.4*,
CC(C)(C)S(=O)N1Cc2ccc(CO)cc2[C@@H]1CCO (some centres undefined),x,x,x,x,1,x,x,
COc1ccc(-c2nc3c(Cl)cc(C(F)(F)F)cn3c2Cc2cccc(F)c2)cc1OC,x,x,x,x,0,x,x,
O=C(Nc1cccc(C(=O)N2CCCC2)c1)C1CCC1,x,x,x,x,0,x,x,
COc1cc2c(cc1OC)CN(C(=O)c1ccccc1C(=O)O)CC2,u,1,-12,-1,16*,7,5.2*,

# Bioassay records from PubChem.
